Test results published in ChEMBL document CHEMBL5030567, “Macrocyclic Inhibitors of HGF-Activating Serine Proteases Overcome Resistance to Receptor Tyrosine Kinase Inhibitors and Block Lung Cancer Progression” (J Med Chem, 2021).
Calls of active or inactive are those of the source. The calls are words filed in the database; no cut-off is given here. Numbered stars: 1 amine (or outer) side, 2 acyl side, 3 side chain; on linkers, the order of the positions; unused ones are H or OH. Square brackets hold non-standard residues; d marks the D form. Peptide text beside a SMILES is read from it. X1 = N=C(N)NCCC[C@H](N[*:1])C(=O)c1nc2ccc(C(=O)[*:2])cc2s1

Tests used:
[1] = Plasma protein binding in mouse assessed as unbound fraction; assay type: ADME, cell-free
Coagulation factor X = Coagulation factor X (Homo sapiens, UniProt P00742); experiment: Inhibition of recombinant C-terminal 10His-tagged human coagulation factor 10a (Leu24 to Lys488 residues) expressed in baculovirus infected Sf9 insect cells using Bz-Ile-Glu-Gly-Arg-pNA as substrate preincubated for 30 mins followed by substrate addition by chromogenic assay
[2] = Toxicity in NSG mouse at 100 mg/kg, ip administered daily for 7 days; assay type: organism-based; details: in vivo, time 7 day
Prothrombin = Prothrombin (Homo sapiens, UniProt P00734); experiment: Inhibition of recombinant thrombin (unknown origin) using D-Phe-Pip-Arg-pNA as substrate preincubated for 30 mins followed by substrate addition by chromogenic assay
[3] = Toxicity in NSG mouse assessed as body weight loss at 20 to 100 mg/kg, ip administered for 7 days; assay type: organism-based; details: in vivo, dose 20-100 mg/kg, time 7 day
[4] = Stability in mouse liver microsomes assessed as half life; assay type: ADME, Microsome
HCC827 = experiment: Inhibition of pro-HGF stimulated wound healing in human HCC827 cells preincubated for 30 mins followed by pro-HGF stimulation and measured after 24 hrs by crystal violet staining based assay; assay type: functional, cell-based
How it was run: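 HCC827 monolayers grown to confluence, serum-starved overnight, then scratched. Cells were pre-incubated 30 min with inhibitor (10 µM) and stimulated with HGF or pro-HGF for 24 h. Wells stained with crystal violet to score closure. n=3; one-way ANOVA versus pro-HGF alone.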

[5] = Stability in mouse plasma assessed as half life; assay type: ADME, cell-free
[6] = target: T1, Hepatocyte growth factor activator serine protease (Homo sapiens) (UniProt Q04756); experiment: Inhibition of recombinant human HGFA serine protease domain mediated pro-HGF activation preincubated for 30 mins followed by pro-HGF addition and measured after 1 hr by immunoblotting analysis
T1 sequence (whole entry): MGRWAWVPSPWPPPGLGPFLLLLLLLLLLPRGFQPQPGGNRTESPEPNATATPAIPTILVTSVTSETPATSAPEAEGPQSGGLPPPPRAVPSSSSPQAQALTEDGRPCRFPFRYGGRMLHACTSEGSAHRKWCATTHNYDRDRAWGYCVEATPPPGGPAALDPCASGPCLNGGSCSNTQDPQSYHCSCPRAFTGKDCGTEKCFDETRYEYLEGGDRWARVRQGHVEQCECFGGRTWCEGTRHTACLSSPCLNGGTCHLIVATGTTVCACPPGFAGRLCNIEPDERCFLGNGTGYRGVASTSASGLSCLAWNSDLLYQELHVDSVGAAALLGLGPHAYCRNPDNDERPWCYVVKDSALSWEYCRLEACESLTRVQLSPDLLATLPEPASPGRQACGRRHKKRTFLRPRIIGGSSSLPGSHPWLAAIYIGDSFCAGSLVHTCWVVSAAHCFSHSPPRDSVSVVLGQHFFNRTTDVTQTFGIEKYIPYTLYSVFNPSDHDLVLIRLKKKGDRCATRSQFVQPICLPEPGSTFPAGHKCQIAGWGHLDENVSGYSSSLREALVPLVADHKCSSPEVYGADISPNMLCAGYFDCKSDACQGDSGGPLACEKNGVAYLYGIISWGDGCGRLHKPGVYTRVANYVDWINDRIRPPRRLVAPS
How it was run: (§1)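 Recombinant pro-HGF (10 ng) incubated one hour with matriptase (1 nM), hepsin (10 nM) or HGFA (5 nM), with or without inhibitor. Processing detected by immunoblot with a polyclonal antibody recognizing pro-HGF and the HGF alpha and beta chains; active HGF served as positive control.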

Serine protease hepsin = Serine protease hepsin (Homo sapiens, UniProt P05981); experiment: Inhibition of recombinant human C-terminal 10-His tagged hepsin (Arg45 to Leu417) expressed in mouse myeloma cells mediated pro-HGF activation preincubated for 30 mins followed by pro-HGF addition and measured after 1 hr by immunoblotting analysis; how it was run: as §1
[7] = target: T2, Suppressor of tumorigenicity 14 protein (Homo sapiens) (UniProt Q9Y5Y6); experiment: Inhibition of recombinant human N-terminal met-His6-tagged matriptase catalytic domain (Gly596 to Val855 residues) expressed in Escherichia coli mediated pro-HGF activation preincubated for 30 mins followed by pro-HGF addition and measured after 1 hr by immunoblotting analysis; how it was run: as §1
T2 sequence (whole entry): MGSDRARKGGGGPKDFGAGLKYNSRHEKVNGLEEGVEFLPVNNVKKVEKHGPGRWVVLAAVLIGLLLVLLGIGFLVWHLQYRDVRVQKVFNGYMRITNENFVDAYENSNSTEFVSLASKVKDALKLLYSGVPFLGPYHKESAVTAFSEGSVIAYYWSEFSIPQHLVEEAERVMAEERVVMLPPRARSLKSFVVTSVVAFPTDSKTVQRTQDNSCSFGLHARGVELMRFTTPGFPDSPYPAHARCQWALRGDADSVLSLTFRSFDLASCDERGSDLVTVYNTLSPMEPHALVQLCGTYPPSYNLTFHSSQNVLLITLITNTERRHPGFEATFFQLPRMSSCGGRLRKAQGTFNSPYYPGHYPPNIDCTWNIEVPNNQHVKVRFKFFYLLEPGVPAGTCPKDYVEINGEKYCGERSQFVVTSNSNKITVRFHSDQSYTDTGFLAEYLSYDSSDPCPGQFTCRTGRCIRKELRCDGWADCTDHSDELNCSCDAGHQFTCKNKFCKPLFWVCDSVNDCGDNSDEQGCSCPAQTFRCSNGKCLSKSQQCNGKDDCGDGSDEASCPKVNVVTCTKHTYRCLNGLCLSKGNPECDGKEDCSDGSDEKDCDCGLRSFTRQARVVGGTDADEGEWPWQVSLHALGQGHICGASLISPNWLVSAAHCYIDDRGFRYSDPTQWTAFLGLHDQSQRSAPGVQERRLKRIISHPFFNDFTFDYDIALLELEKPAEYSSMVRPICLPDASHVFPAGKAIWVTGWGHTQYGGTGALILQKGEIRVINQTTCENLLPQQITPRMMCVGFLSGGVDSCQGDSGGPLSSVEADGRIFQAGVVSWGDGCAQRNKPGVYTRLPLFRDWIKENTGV

EBC-1 = experiment: Cytotoxicity against human EBC-1 cells assessed as reduction in cell viability preincubated with compound and pro-HGF for 24 hrs followed by JNJ-38877605 addition and measured after 48 hrs by CellTiter-Glo assay; assay type: functional, cell-based; details: time 72.0 hrs
How it was run: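 EBC-1 cells pre-incubated 24 h with pro-HGF (100 ng/ml) with or without compound (1 µM), then given MET kinase inhibitor JNJ-38877605 (25 nM). Viability read by CellTiter-Glo after 48 h. Means±S.E.M., n=3; one-way ANOVA with Dunnett's test.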

NCI-H596 = experiment: Antitumor activity against human NCI-H596 cells xenografted in hHGF knock in NSG mouse assessed as tumor growth inhibition at 50 mg/kg, ip administered daily for 25 days; assay type: functional, organism-based; details: time 25.0 day

With `CC(=O)N[C@@H](CO)C(=O)N[C@@H](CCCCN)C(=O)N[C@@H](CC(C)C)C(=O)N[C@@H](CCCNC(=N)N)C(=O)c1nc2ccc(C(=O)N[C@H](C(N)=O)C(C)C)cc2s1` (Ac-SKL[X1]V-NH2) the fraction unbound [1] was 0.167, the IC50 (Coagulation factor X) was 0.77 µM and the Activity [2] was “Non-Toxic”. The IC50 (Prothrombin) was 9 µM, the Activity [3] was “Non-Toxic” and the t1/2 [4] was > 2.42 h. The inhibition (HCC827) was “Active”, the t1/2 [5] was 3.07 h and the inhibition [6] was “Active”. The inhibition (Serine protease hepsin) was “Active”, the inhibition [7] was “Active” and the Activity (EBC-1) was “Active”. The Activity (NCI-H596) was “Active”.
